Reference: PubChem BioAssay
Records with an inconclusive call do not appear.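 Rule for the calls, unless noted: active = viability increase at or above a cutoff of the median across tested compounds plus 3 SD (cut at about 8.5% in these data, passing the limit was not always enough); inconclusive = some gains above the cutoff, reason not given; inactive = the rest.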

Experiments:
[1] = OD615 S. cerevisiae growth inhibition, permissive medium, pilot counter-assay, permissive growth control for S. cerevisiae lifespan shortening project (AID 705;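 active = growth inhibition above 25% in both replicates, a cutoff set 3 SD above the mean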); conditions: OD615, 24 h, at 10 µM, active compounds read high
Procedure, shortened: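 System: Engineered DeaD yeast | Buffer or medium: SC raffinose/galactose permissive medium | Incubation: Cells pre-grown 4 h, then 24 h compound exposure, 30 °C humidified | Measured by: Absorbance (optical density) at 615 nm | Read-out: Reduction in yeast growth (OD615)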

[2] = Restrictive medium S. cerevisiae growth inhibition, OD615, pilot screen of yeast lifespan reduction project, restrictive growth control (AID 706;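 active = growth inhibition above a set limit, 3 SD over mean compound inhibition, in both replicates, cut at about 43% in these data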;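 note: modified DeaD lifespan yeast strain shifted to restrictive glucose medium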); conditions: OD615, 48 h, at 10 µM, active compounds read high
Procedure, shortened: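 Material: modified S. cerevisiae; Medium: glucose-based CSMM-D restrictive medium; Compound dosing: one concentration, 10 µM final, 0.25% DMSO; Incubation: 48 h compound exposure at 30 °C; Measured by: OD615.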

[3] = viability gain of MRP-1-high H69AR cells under doxorubicin, pilot screen, MRP-1 activator project, CellTiter-Glo, duplicate (AID 807); conditions: H69AR viability with doxorubicin, CellTiter-Glo luminescence; at 10 µM; active compounds read high;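 note: compound pretreatment 18-22 h then 72 h combined with doxorubicin; 0% = doxorubicin alone and 100% = vehicle without doxorubicin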
[4] = growth suppression of beta-catenin knockout HCT116, pilot screen, human colon tumor cells (AID 823;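 active = cell viability at or below a set limit in both duplicate runs, the limit being the all-compound median minus 4 SD, cut at about 23% in these data, passing the limit was not always enough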;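 note: 0% = wells killed by 20 µM Hyamine and 100% = untreated DMSO cell wells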); conditions: CellTiter-Glo, 60 h, at 10 µM, active compounds read low
[5] = growth suppression of PTEN-deleted HCT116, pilot screen, cell-based, HCT116 clonal line, CellTiter-Glo (AID 824;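 active = viability at or below 27.92% in each of two runs, the all-compound median minus 4 SD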;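 note: 0% = 20 µM Hyamine control and 100% = vehicle cell control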); conditions: 60 h, at 10 µM, active compounds read low
[6] = inhibitors of the yeast RAM network, pilot screen, dse1pr::URA3 reporter, 5-FOA selection (AID 869;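 active = inhibition over a set limit, the all-compound mean plus 3 SD, in both replicate runs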;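 note: 0% = DMSO wells with no growth and 100% = 10 µM 1-NA-PP1 with full growth; RAM network block rescues cells from 5-FOA so hits raise OD615 growth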); conditions: S. cerevisiae dse1pr::URA3 5-FOA growth, OD615, 2 d; at 10 µM; active compounds read high; strain carries analog-sensitive mutant Cbk1 kinase
[7] = RAM signaling pathway blockade in yeast – S. cerevisiae, Pdr1DBD-CYC8 efflux-inhibited sensitized strain, primary screen (AID 1298;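 active = RAM network inhibition above 8.4% in each of two replicates, 3 SD over the compound average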;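 note: 0% = DMSO untreated cells without growth and 100% = 10 µM 1-NA-PP1 full growth; higher means more yeast growth rescued from 5-FOA killing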); conditions: S. cerevisiae cbk1-as DSE1-URA3 strain, 5-FOA growth OD615, 2 d; at 50 µM; active compounds read high

CCOc1ccc(C(=O)Nc2c3c(nn2-c2cccc(C)c2C)CS(=O)C3)cc1 (configuration not stated)
inactive: growth inhibition [1] -1.6% | growth inhibition [2] 3.53% | viability increase [3] -0.32% | viability [4] 98.4% | viability [5] 96.2% | inhibition [6] 1.62% | RAM network inhibition [7] 2.34%

COc1ccc(OC)c(NC(=O)CNC(=O)Cn2ccc3ccccc3c2=O)c1
inactive: growth inhibition [1] -9.38% | growth inhibition [2] 10.5% | viability increase [3] -1.6% | viability [4] 104% | viability [5] 90.5% | inhibition [6] 3.29% | RAM network inhibition [7] -0.05%

Cn1c(C(=O)N2CCN(c3ccccc3F)CC2)cc2c(=O)n(C)c3ccccc3c21
inactive: growth inhibition [1] -2.8% | growth inhibition [2] -4.68% | viability increase [3] -2.61% | viability [4] 100% | viability [5] 98.6% | inhibition [6] 2.54% | RAM network inhibition [7] 1.59%

Brc1ccc(-c2nnc3sc(CNCc4ccc5c(c4)OCO5)cn23)cc1
inactive: growth inhibition [1] 5.46% | growth inhibition [2] 20.8% | viability increase [3] -0.67% | viability [4] 99.6% | viability [5] 99.8% | inhibition [6] 1.17% | RAM network inhibition [7] 1.64%

COc1ccc(N2CSC3=C(C#N)C(c4ccc(OC)c(OC)c4)CC(=O)N3C2)c(OC)c1 (configuration not stated)
inactive: growth inhibition [1] 18.8% | growth inhibition [2] 22.1% | viability increase [3] -4.13% | viability [4] 79.5% | viability [5] 81.7% | inhibition [6] 1.88% | RAM network inhibition [7] 0.93%

O=C(NCCC1=CCCCC1)c1ccc2c(=O)n3c(nc2c1)CCCCC3
inactive: growth inhibition [1] -10.1% | growth inhibition [2] -2.77% | viability increase [3] -1.07% | viability [4] 89.6% | viability [5] 97.8% | inhibition [6] -0.66% | RAM network inhibition [7] 0.26%

COc1ccc(C2N(c3cc(Cl)ccc3OC)C(=O)C3CCCN32)cc1OC (configuration not stated)
inactive: growth inhibition [1] -8.95% | growth inhibition [2] -8.17% | viability increase [3] -1.86% | viability [4] 106% | viability [5] 95.9% | inhibition [6] 1.02% | RAM network inhibition [7] 7.33%

CC(C)n1c(NCc2cc(Cl)ccc2O)nc2ccccc21
inactive: growth inhibition [1] -3.83% | growth inhibition [2] -7.78% | viability increase [3] -0.71% | viability [4] 88.8% | viability [5] 87.9% | inhibition [6] -0.06% | RAM network inhibition [7] 1.06%

CCN1CCN(Cc2nc3c(c(=O)n(C)c(=O)n3C)n2Cc2ccccc2Cl)CC1
inactive: growth inhibition [1] -8.38% | growth inhibition [2] -13.4% | viability increase [3] -3.38% | viability [4] 91.7% | viability [5] 91.6% | inhibition [6] 1.17% | RAM network inhibition [7] 0.71%

CCOc1ccc(NC(=O)CSc2nnc(Cc3cccn3C)n2-c2ccc(F)cc2)cc1
inactive: growth inhibition [1] 11.1% | growth inhibition [2] 19.2% | viability increase [3] -4.64% | viability [4] 95.7% | viability [5] 91% | inhibition [6] 1.56% | RAM network inhibition [7] 6.97%

CCn1c(=NC(=O)CSC(C)=O)sc2cc(OC)ccc21
inactive: growth inhibition [1] -22.8% | growth inhibition [2] 7.25% | viability increase [3] -5.19% | viability [4] 64.1% | viability [5] 77.2% | inhibition [6] 1.25% | RAM network inhibition [7] 2.46%

CCOC(=O)c1ccc(NC(=O)NCCN2CCCCC2)cc1
inactive: growth inhibition [1] -0.03% | growth inhibition [2] -4.93% | viability increase [3] -0.32% | viability [4] 105% | viability [5] 100% | inhibition [6] 1.49% | RAM network inhibition [7] 3.62%

CCOc1ccccc1NC(=O)C1Cc2ccccc2CN1S(C)(=O)=O (configuration not stated)
inactive: growth inhibition [1] -8.32% | growth inhibition [2] -7.46% | viability increase [3] -5.66% | viability [4] 82.9% | viability [5] 80.6% | inhibition [6] 0.37% | RAM network inhibition [7] 3%

O=C(Cc1cc(=O)[nH]c(=O)[nH]1)NCCN1CCOCC1
inactive: growth inhibition [1] 4.2% | growth inhibition [2] 10.4% | viability increase [3] 1.08% | viability [4] 102% | viability [5] 98.6% | inhibition [6] 0.35% | RAM network inhibition [7] 5.04%

CN(C)S(=O)(=O)N1CCC(Cc2ccccc2)CC1
inactive: growth inhibition [1] -9.73% | growth inhibition [2] 3.98% | viability increase [3] -0.78% | viability [4] 85.3% | viability [5] 85% | inhibition [6] -0.275% | RAM network inhibition [7] 1.8%

Cc1nc2sc(C(c3ccc(Cl)cc3)N3CCN(CCO)CC3)c(O)n2n1 (configuration not stated)
inactive: growth inhibition [1] 7.67% | growth inhibition [2] 4.92% | viability increase [3] -2.42% | viability [4] 97% | viability [5] 90.2% | inhibition [6] 1.82% | RAM network inhibition [7] 1.58%

N#Cc1c(SCC(N)=O)nc2c(c1-c1ccc(O)cc1)CCCC2
inactive: growth inhibition [1] -15.2% | growth inhibition [2] -15.6% | viability increase [3] -1.33% | viability [4] 94.5% | viability [5] 93.6% | inhibition [6] 3.51% | RAM network inhibition [7] 4.51%

COc1ccc(S(=O)(=O)N2CCC(C(=O)N3CCc4ccccc4C3)CC2)cc1
inactive: growth inhibition [1] 11.1% | growth inhibition [2] -10.1% | viability increase [3] -5.43% | viability [4] 93.5% | viability [5] 85% | inhibition [6] 0.13% | RAM network inhibition [7] 2.53%

CCN(C(=O)c1sc(N)c(C#N)c1C)C1CCCCC1
inactive: growth inhibition [1] -1.28% | growth inhibition [2] -0.585% | viability increase [3] 0.43% | viability [4] 92.1% | viability [5] 91.6% | inhibition [6] 1.5% | RAM network inhibition [7] 0.01%

O=C(NCC1CCCO1)c1ccc2nc(N3CCCCC3)sc2c1 (configuration not stated)
inactive: growth inhibition [1] -2.59% | growth inhibition [2] -4.53% | viability increase [3] -0.46% | viability [4] 102% | viability [5] 96.8% | inhibition [6] 2.37% | RAM network inhibition [7] 1.03%

O=C(NCC1CCCO1)c1nnc(Cc2ccc(F)cc2)o1 (configuration not stated)
inactive: growth inhibition [1] -12.6% | growth inhibition [2] 10.5% | viability increase [3] -0.18% | viability [4] 98.4% | viability [5] 99.4% | inhibition [6] 0.085% | RAM network inhibition [7] 1.47%

Cc1cccc(NC(=O)CCNS(=O)(=O)c2cccc3nsnc23)c1
inactive: growth inhibition [1] -7.62% | growth inhibition [2] -12.6% | viability increase [3] -2.32% | viability [4] 94.5% | viability [5] 90.7% | inhibition [6] 1.34% | RAM network inhibition [7] 1.66%

Cn1c(C(=O)NC2CCCCC2)cc2c(=O)n(C)c3ccccc3c21
inactive: growth inhibition [1] -10.6% | growth inhibition [2] -6.48% | viability increase [3] -1.7% | viability [4] 88% | viability [5] 73.8% | inhibition [6] 1.46% | RAM network inhibition [7] 4.6%

CC1=C(C(=O)OC2CCCCC2)C(c2ccco2)n2ncnc2N1 (configuration not stated)
inactive: growth inhibition [1] -9.02% | growth inhibition [2] 4.91% | viability increase [3] -1.43% | viability [4] 90.7% | viability [5] 88.8% | inhibition [6] 1.47% | RAM network inhibition [7] 5.64%

NC(=O)C1CCN(c2ncnc3c2c(-c2ccccc2)cn3-c2ccccc2)CC1
inactive: growth inhibition [1] -2.17% | growth inhibition [2] 8.02% | viability increase [3] -4.62% | viability [4] 81.3% | viability [5] 81.9% | inhibition [6] -0.35% | RAM network inhibition [7] 3.9%

Cc1nn(C)cc1CN(C)C(=O)c1sc2cccc(Cl)c2c1Cl
inactive: growth inhibition [1] -4.77% | growth inhibition [2] 5.83% | viability increase [3] 0.61% | viability [4] 84.1% | viability [5] 82.1% | inhibition [6] -0.12% | RAM network inhibition [7] 3.58%

COc1ccccc1-c1nnc(SCC(=O)Nc2ccc(Cl)cc2Cl)o1
inactive: growth inhibition [1] -2.08% | growth inhibition [2] 9.34% | viability increase [3] 2.61% | viability [4] 97.4% | viability [5] 91.1% | inhibition [6] 1.71% | RAM network inhibition [7] 8.66%

Cc1ccc(Cn2nnc3c(=O)n(Cc4ccccc4C)cnc32)cc1
inactive: growth inhibition [1] 1.6% | growth inhibition [2] -5.54% | viability increase [3] -2.98% | viability [4] 92.7% | viability [5] 82.3% | inhibition [6] 1.68% | RAM network inhibition [7] 8.59%

COc1ccc2c(c1)OC13CCN(C)CC1C2C(C(=O)c1ccc(F)cc1)C(=O)N3 (configuration not stated)
inactive: growth inhibition [1] -25.9% | growth inhibition [2] -21.6% | viability increase [3] -4.02% | viability [4] 78.9% | viability [5] 81.4% | inhibition [6] 0.27% | RAM network inhibition [7] 0.97%

Cn1c(C(=O)NCCc2c[nH]c3ccccc23)cc2sccc21
inactive: growth inhibition [1] -2.17% | growth inhibition [2] 12.7% | viability increase [3] -4.58% | viability [4] 95% | viability [5] 88% | inhibition [6] 1.56% | RAM network inhibition [7] 2%

COc1ccc(C2C(C(=O)N3CCCC3)c3cc(OC)c(OC)cc3C(=O)N2C)cc1OC (configuration not stated)
inactive: growth inhibition [1] -6.69% | growth inhibition [2] -25.4% | viability increase [3] -1.65% | viability [4] 105% | viability [5] 100% | inhibition [6] 1.54% | RAM network inhibition [7] 2.23%

Cc1c2cnn(-c3ccccc3)c(=O)c2c(C)n1CCCC(=O)N1CCN(C)CC1
inactive: growth inhibition [1] -6.96% | growth inhibition [2] -7.72% | viability increase [3] -1.33% | viability [4] 104% | viability [5] 96.2% | inhibition [6] 1.86% | RAM network inhibition [7] 3.19%

CC(C)(C)Nc1ncnc2c1cnn2-c1ccccc1
inactive: growth inhibition [1] -3.38% | growth inhibition [2] 17.3% | viability increase [3] 2% | viability [4] 92.3% | viability [5] 90.3% | inhibition [6] 1.31% | RAM network inhibition [7] -2.37%

COc1cccc(C2C(C(=O)OCc3ccccc3)=C(C)Nc3ncnn32)c1OC (configuration not stated)
inactive: growth inhibition [1] -8.96% | growth inhibition [2] 1.86% | viability increase [3] 0.73% | viability [4] 103% | viability [5] 83.5% | inhibition [6] 2.32% | RAM network inhibition [7] 4.9%

Cc1ccc2cc(CCNC(=O)CC(C)C)c(=O)[nH]c2c1
inactive: growth inhibition [1] -7.75% | growth inhibition [2] -0.53% | viability increase [3] 0.14% | viability [4] 105% | viability [5] 103% | inhibition [6] 1.69% | RAM network inhibition [7] 3.87%

COc1ccc(N(CC(=O)N2CCCCC2)S(=O)(=O)c2c(C)nn(C)c2C)cc1
inactive: growth inhibition [1] -5.81% | growth inhibition [2] 5.36% | viability increase [3] -2.35% | viability [4] 105% | viability [5] 96.7% | inhibition [6] 1.69% | RAM network inhibition [7] 2.99%
